# From PubChem
# This is a sample that favours compounds with a hit; in the whole collection about 2.3% have one here.
# PAFAH2 FP inh: inhibitors of human PAFAH2; AID 492956; inhibition, % at 3.39 µM; 340,000 compounds, 0.99% hits; recombinant PAFAH2, FP-rhodamine activity probe, fluorescence polarization; Q99487;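 active = inhibition above the mean over all tested compounds plus 3 SD, cut at about 30% in these data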;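 note: inhibitors block probe labeling of enzyme so polarization drops; 0% = enzyme with DMSO and 100% = wells lacking PAFAH2 protein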
# PAFAH1B2 inh: PAFAH1B2 (human) inhibition | P68402 | recombinant PAFAH1B2, FP-rhodamine activity probe, fluorescence polarization | inhibition, % at 3.39 µM | 340,000 compounds, 1.2% hits;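 active = inhibition above the mean of all tested compounds plus 3 SD, cut at about 24% in these data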;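 note: 0% = enzyme with DMSO and 100% = wells lacking PAFAH1B2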
# Target sequence (P68402 whole entry, looked up): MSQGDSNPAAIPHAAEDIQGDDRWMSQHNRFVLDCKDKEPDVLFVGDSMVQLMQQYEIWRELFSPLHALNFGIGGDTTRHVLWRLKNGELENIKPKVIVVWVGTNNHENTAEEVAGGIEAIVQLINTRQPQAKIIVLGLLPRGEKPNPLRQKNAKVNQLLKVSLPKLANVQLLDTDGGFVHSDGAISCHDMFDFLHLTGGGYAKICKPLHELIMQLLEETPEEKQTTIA
# TDP2 absorb: TDP2 (human) inhibition, absorbance primary screen; O95551; recombinant TDP2, T5PNP hydrolysis, p-nitrophenol absorbance 415 nm; inhibition, % at 12.8 µM; 370,000 compounds, 0.34% hits;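 active = inhibition above the mean of all tested compounds plus 3 SD, set per campaign, cut at about 25% in these data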;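 note: 0% = DMSO with enzyme and 100% = buffer with substrate but no TDP2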
# Target sequence (O95551 whole entry, looked up): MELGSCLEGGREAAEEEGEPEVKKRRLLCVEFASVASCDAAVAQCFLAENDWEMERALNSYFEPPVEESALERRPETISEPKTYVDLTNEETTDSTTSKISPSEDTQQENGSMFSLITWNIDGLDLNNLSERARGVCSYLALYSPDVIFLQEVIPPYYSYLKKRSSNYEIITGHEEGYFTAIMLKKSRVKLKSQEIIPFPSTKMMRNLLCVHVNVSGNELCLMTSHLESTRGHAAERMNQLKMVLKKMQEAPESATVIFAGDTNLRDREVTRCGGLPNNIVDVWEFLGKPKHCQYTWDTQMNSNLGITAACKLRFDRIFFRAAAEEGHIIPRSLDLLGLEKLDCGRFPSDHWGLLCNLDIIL
#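 System: recombinant human TDP2 / Amount: 120 nM TDP2 per well / Also added: 5 mM T5PNP chromogenic substrate / Doses: 12.8 µM single point, 1% DMSO / Incubation: 2 h at 37 °C / Detection: p-Nitrophenol epi absorbance / Evaluation: % inhibition relative to enzyme-containing and enzyme-free wells / Repeats: singlicate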
# Apaf-1 inh: inhibitors of human Apaf-1 apoptosome; inhibition, % at 20 µM; 330,000 compounds, 0.71% hits; reconstituted apoptosome caspase-3 activity, DEVD-Rh110 fluorescence; O14727; active = inhibition of at least 40% at 20 µM;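 note: plate controls were DMSO wells for no effect and DEVD-CHO caspase inhibitor wells for full effect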
#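 detection = Rh110 fluorescence intensity | test system = biochemical Apaf-1 apoptosome reconstitution | also added = cytochrome c and DEVD-Rh110 substrate | schedule = 30 min plus 50 min, RT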
# PAFAH1B3 inh: blocks human PAF acetylhydrolase 1B catalytic subunit 3. Q15102. recombinant PAFAH1B3, FP-rhodamine probe, fluorescence polarization. inhibition, % at 3.39 µM. 340,000 compounds, 0.28% hits. AID 492972;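 active = inhibition above the screen-wide average of all tested compounds plus 3 SD, cut at about 25% in these data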;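 note: 0% = enzyme with DMSO only and 100% = wells lacking PAFAH1B3 protein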
# PAFAH2 confirm: confirmation of human PAFAH2 inhibitors; shares compounds with PAFAH2 FP inh; recombinant PAFAH2, FP-rhodamine activity probe, fluorescence polarization; inhibition, % at 3.39 µM; 2,300 compounds, 65% hits;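 active = mean inhibition over three repeats above a set limit taken from the earlier primary screen, cut at about 30% in these data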;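 note: inhibitor blocks binding of rhodamine activity probe so polarization falls; 0% = enzyme with DMSO and 100% = wells lacking PAFAH2 protein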
# Numbers without * were called inactive; · = no result shown.
SMILES,PAFAH2 FP inh,PAFAH1B2 inh,TDP2 absorb,Apaf-1 inh,PAFAH1B3 inh,PAFAH2 confirm
Cc1nc(S/C(=C/c2ccc(-c3cccc(Cl)c3)o2)C(=O)O)n[nH]1,46.4*,20.8,5.9,18.7,6.1,31.9*
COc1ccc(C(=O)Oc2ccc[nH]c2=O)cc1,6.1,0.8,0.3,-0.8,2.9,·
CC(C)c1ccc(O)c(NC(=S)NC(=O)c2ccc3c(c2)OCO3)c1,30.3*,6.1,-5.2,22.6,0.4,21.3
CC(C)=CC([C@]12C[C@H](CO)N[C@@H]1Nc1ccccc12)S(=O)(=O)c1ccccc1 (stereo partly specified),·,·,-5.2,·,·,·
O=C(COC(=O)/C=C/c1ccccc1[N+](=O)[O-])NCC(F)(F)F,29.9*,-2.9,4.8,-9.0,3.7,16.2
CCCCNC(=O)O[C@H]1CC[C@@]23CCCN2C(=O)CCC[C@H]3C1,·,·,-2.9,·,·,·
O=C1CS(=O)(=O)N(Cc2cccc(F)c2)c2ccc(Br)cc21,-4.8,2.8,5.2,9.9,-1.4,·
CS(=O)(=O)N1CCN(c2ccc(NC(=O)C(c3ccccc3)c3ccccc3)cc2)CC1,3.4,1.6,-17.5,6.8,5.0,·
COc1cc(NC(=O)CSc2nc(C)cc(=O)[nH]2)cc(OC)c1,·,·,-0.5,·,·,·
O=C1CCCC/C=C\C[C@H](CC(=O)N(CCO)Cc2ccccc2)C(=O)N[C@@H](Cc2ccccc2)CO1,44.6*,16.9,2.4,8.1,9.2,28.0
COc1ccc(CNC(=O)O[C@H]2CC[C@@]34CCCN3C(=O)CCC[C@H]4[C@H]2C)cc1,·,·,-1.2,·,·,·
COc1cccc(/C=C/C(=O)OCC(=O)NCCc2ccccc2)c1,32.4*,-1.7,0.1,7.6,4.1,22.8
Cn1c(=O)c2c(ncn2CC(=O)Nc2cc(S(=O)(=O)N3CCCCC3)ccc2O)n(C)c1=O,32.2*,1.2,-12.7,0.6,3.4,21.1
CCCCNC(=O)c1onc(CSc2ccccc2CC)c1C(=O)O,57.7*,23.9,-5.0,-1.6,8.8,44.0*
CCOc1ccc(C(=O)OCC(=O)NC2CCCCCCC2)cc1,93.0*,1.1,-12.3,4.2,4.4,85.7*
COc1cc(C(=O)OCC(=O)N2CCCCC2C)ccc1OCc1c(C)noc1C (stereo unspecified),32.2*,1.5,2.1,-8.8,0.8,13.1
O=C(COC(=O)c1ccc(O)cc1)Nc1ncc(Cl)cc1Cl,37.9*,1.9,-7.0,-11.4,-1.2,28.7
Cc1ccc(-c2nnn(CC(=O)N(Cc3cccs3)C(C(=O)NC3CCCC3)c3ccncc3)n2)cc1 (stereo unspecified),10.3,4.3,7.6,7.6,8.4,·
COc1ccc2c(c(-c3ccccc3)cn2C)c1-c1ccccc1,·,·,-3.8,·,·,·
CN(C(=O)c1ccccc1C(=O)OCC(=O)Nc1ccccc1)c1ccccc1,78.1*,6.6,-3.8,11.2,2.2,77.1*
COc1ccc(C(=O)OCC(=O)NC2CC2)cc1S(=O)(=O)N(C)Cc1ccccc1,53.8*,3.7,22.0,-6.2,3.6,49.5*
O=C1Cc2cc(S(=O)(=O)N3CCCCC3)ccc2N1,5.1,4.0,15.0,8.7,2.3,·
COC(=O)c1ccccc1NC(=O)CN1C(=O)NC2(CCCCCCC2)C1=O,84.8*,3.1,2.6,17.5,0.0,5.8
CC(NC(=O)COC(=O)c1cccs1)c1ccccc1 (stereo unspecified),59.7*,3.3,-1.9,3.4,9.7,47.2*
COc1cc(C(=O)OCC(=O)Nc2ccc(C)cc2)cc(OC)c1OC,30.5*,2.2,4.0,2.5,6.3,16.2
SMILES,PAFAH2 FP inh,PAFAH1B2 inh,TDP2 absorb,Apaf-1 inh,PAFAH1B3 inh,PAFAH2 confirm
O=C(COC(=O)C1CC1)NCc1ccccc1Cl,58.3*,4.9,-2.9,0.7,-0.2,51.6*
COc1cccc(CNC(=O)[C@H]2CCCN2C(=O)[C@H]2CCCN2C(=O)c2ccccc2)c1,·,·,1.6,·,·,·
Cc1cc(C)c(NC(=O)COC(=O)c2cccc3c2C(=O)c2ccccc2C3=O)c(C)c1,14.8,0.3,0.3,21.5,11.0,·
O=C(COC(=O)/C=C/c1cccc(Br)c1)NC1CCCC1,65.6*,-2.3,-23.1,2.8,13.1,59.1*
O=C(CCn1nnc2ccccc21)Nc1nnc(COc2ccccc2F)s1,1.6,17.8,-6.1,14.2,1.2,·
COc1ccc2ccc3ccc(OC)c(OC(C)=O)c3c2c1,7.6,3.8,-2.3,·,5.2,·
Cc1cc(C)cc(N(CC(=O)NC2CCC(C)CC2)S(=O)(=O)c2cccs2)c1 (stereo unspecified),·,·,10.9,·,·,·
CC[C@H](CCC(=O)N(c1ccccc1)c1ccccc1)C1CC1,·,·,5.4,·,·,·
O=C(COC(=O)c1ccccc1)NCc1cccs1,36.4*,0.1,-8.4,-2.3,13.1,20.0
O=C(COC(=O)c1ccc(=O)[nH]c1)Nc1cccc(S(=O)(=O)N2CCOCC2)c1,65.8*,-3.5,18.9,-20.0,-2.8,48.5*
CCCOc1ccccc1/C=C(\C#N)C(=O)Nc1cccnc1,39.8*,6.7,0.2,-9.4,-0.2,28.6
COc1ccc(NC(=O)c2[nH]c(C)c(C(C)=O)c2C)cc1S(=O)(=O)N1CCOCC1,-5.3,-2.7,8.1,2.6,1.8,·
O=C(COC(=O)c1ccc(Cl)c(S(=O)(=O)N2CCCCCC2)c1)Nc1ccccc1,44.3*,-9.9,-3.4,21.2,-21.4,31.3*
CC1=NOC(=O)/C1=C\c1ccc(-c2ccc(Cl)c(C(=O)O)c2)o1,48.7*,5.4,-18.9,14.8,18.5,32.9*
C=CCNC(=O)/C(C#N)=C/c1cc(Br)ccc1OC,32.9*,-5.0,-11.1,-1.9,-1.9,16.1
O=C(CC(=O)Nc1ccccc1[N+](=O)[O-])Nc1ccccc1[N+](=O)[O-],0.8,0.6,-14.5,14.8,1.4,·
CC(C)(C)c1nnc(N/N=C/c2ccccc2)n(N)c1=O,-5.7,0.1,2.5,5.1,0.2,·
O=C(COC(=O)c1ccc2ncsc2c1)Nc1ncc(Cl)cc1Cl,31.1*,2.2,7.7,8.7,-4.2,25.2
Cc1c(Cl)cnc(NC(=O)COC(=O)c2ccc3ncsc3c2)c1Cl,47.3*,4.5,5.1,-1.1,4.5,36.4*
CCOC(=O)N1C(=O)C[C@](Sc2ccc(OC)cc2)(C(=O)N2CCN(C(C)=O)CC2)[C@H]1c1ccc(OC)cc1,·,·,-10.3,·,·,·
O=C(NCCN1CCC(Cc2ccccc2)CC1)C1CCCN(S(=O)(=O)c2ccc(Cl)s2)C1 (stereo unspecified),·,·,-4.8,·,·,·
Cc1cccn2c(=O)c3cc(S(=O)(=O)c4ccccc4)c(=N)n(Cc4cccnc4)c3nc12,37.9*,5.5,11.4,27.9,10.1,32.6*
O=c1oc(-c2ccccc2Br)nc2ccccc12,55.5*,-1.0,1.3,7.1,0.5,30.7*
